Key:
[1] = target: Serine/threonine-protein kinase B-raf (Homo sapiens, UniProt P15056, V600E); assay: Inhibition of BRAF V600E mutant-mediated ERK phosphorylation in human WM266.4 cells; assay type: cell-based
Method in brief: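 Cellular pathway read-out: ERK phosphorylation (pERK) was measured in WM266.4 melanoma cells and reported as an IC50.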

[2] = target: Mitogen-activated protein kinase 10 (Homo sapiens) (UniProt P53779); assay: Inhibition of JNK3 at 1 uM relative to control
[3] = target: T1, 5'-AMP-activated protein kinase subunit beta-1 (Homo sapiens) (UniProt Q9Y478); assay: Inhibition of AMPK at 1 uM relative to control
T1 sequence (whole entry): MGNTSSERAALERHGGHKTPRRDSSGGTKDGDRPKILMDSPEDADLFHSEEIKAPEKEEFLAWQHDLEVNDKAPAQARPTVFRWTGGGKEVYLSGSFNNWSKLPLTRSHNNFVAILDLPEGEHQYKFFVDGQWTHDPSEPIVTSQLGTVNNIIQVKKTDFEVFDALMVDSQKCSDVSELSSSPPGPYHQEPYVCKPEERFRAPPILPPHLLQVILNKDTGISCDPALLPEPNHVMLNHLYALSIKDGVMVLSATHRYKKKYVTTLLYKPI

[4] = target: Serine/threonine-protein kinase N2 (Homo sapiens) (UniProt Q16513); assay: Inhibition of PRK2 at 1 uM relative to control
Sequence of Serine/threonine-protein kinase N2 (Homo sapiens) (Q16513 whole entry, looked up): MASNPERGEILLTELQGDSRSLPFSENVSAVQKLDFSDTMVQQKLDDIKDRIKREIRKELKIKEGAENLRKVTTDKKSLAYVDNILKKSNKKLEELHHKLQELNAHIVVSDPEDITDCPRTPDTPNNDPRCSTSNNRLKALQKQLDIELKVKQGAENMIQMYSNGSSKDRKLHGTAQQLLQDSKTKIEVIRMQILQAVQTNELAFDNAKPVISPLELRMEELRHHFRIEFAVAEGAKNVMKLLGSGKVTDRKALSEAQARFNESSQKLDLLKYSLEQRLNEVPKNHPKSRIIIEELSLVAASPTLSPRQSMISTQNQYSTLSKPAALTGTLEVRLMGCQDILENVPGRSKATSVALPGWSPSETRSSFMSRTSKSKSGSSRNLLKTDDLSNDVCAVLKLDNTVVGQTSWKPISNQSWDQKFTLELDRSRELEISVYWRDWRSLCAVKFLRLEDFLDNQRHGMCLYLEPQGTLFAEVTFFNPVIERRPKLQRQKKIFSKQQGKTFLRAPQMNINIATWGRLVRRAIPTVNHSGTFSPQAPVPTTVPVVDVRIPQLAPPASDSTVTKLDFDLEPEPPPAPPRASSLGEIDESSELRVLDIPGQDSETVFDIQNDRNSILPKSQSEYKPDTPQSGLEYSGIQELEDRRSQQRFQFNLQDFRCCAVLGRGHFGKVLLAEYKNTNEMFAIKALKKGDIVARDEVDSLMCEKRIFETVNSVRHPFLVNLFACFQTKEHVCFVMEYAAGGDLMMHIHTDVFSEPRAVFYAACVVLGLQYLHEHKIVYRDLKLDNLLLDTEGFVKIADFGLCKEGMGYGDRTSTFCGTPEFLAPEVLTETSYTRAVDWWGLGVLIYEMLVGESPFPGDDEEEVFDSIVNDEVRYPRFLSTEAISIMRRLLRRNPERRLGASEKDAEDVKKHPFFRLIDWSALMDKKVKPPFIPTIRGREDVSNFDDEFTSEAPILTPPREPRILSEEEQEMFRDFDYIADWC

[5] = target: T2, Serine/threonine-protein kinase Sgk1 (Homo sapiens) (UniProt O00141); assay: Inhibition of SGK1 at 1 uM relative to control
T2 sequence (whole entry): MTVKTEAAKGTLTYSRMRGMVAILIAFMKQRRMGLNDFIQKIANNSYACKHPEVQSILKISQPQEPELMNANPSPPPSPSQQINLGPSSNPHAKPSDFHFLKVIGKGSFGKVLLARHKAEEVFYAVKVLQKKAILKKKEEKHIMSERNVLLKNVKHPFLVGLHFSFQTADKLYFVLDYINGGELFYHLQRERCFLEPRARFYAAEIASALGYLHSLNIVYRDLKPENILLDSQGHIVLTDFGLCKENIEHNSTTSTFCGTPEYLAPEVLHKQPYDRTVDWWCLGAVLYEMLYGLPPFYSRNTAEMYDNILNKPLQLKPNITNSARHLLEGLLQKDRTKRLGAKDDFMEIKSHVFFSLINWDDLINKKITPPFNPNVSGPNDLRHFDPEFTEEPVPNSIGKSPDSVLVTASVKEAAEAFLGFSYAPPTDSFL

[6] = target: T3, Serine/threonine-protein kinase BRSK2 (Homo sapiens) (UniProt Q8IWQ3); assay: Inhibition of BRSK2 at 1 uM relative to control
T3 sequence (whole entry): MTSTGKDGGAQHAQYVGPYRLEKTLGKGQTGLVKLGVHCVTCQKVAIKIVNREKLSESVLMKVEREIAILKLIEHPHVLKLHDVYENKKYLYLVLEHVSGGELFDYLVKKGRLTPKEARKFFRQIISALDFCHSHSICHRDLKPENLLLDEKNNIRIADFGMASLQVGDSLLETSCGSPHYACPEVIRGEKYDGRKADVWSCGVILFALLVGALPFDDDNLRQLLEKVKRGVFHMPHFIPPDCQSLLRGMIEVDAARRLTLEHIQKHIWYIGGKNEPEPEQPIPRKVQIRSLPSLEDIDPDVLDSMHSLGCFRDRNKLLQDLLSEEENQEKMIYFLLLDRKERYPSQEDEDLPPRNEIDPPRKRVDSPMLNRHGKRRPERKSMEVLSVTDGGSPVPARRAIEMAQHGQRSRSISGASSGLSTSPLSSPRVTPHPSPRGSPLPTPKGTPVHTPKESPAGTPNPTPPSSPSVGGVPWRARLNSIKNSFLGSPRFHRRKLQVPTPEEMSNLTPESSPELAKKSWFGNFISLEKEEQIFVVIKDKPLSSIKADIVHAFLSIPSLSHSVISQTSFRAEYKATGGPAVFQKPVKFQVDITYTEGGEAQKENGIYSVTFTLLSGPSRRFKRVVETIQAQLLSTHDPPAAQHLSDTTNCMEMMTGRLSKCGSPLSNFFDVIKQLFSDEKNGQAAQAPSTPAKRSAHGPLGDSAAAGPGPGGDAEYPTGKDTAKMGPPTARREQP

Sequence of Mitogen-activated protein kinase 10 (Homo sapiens) (P53779 whole entry): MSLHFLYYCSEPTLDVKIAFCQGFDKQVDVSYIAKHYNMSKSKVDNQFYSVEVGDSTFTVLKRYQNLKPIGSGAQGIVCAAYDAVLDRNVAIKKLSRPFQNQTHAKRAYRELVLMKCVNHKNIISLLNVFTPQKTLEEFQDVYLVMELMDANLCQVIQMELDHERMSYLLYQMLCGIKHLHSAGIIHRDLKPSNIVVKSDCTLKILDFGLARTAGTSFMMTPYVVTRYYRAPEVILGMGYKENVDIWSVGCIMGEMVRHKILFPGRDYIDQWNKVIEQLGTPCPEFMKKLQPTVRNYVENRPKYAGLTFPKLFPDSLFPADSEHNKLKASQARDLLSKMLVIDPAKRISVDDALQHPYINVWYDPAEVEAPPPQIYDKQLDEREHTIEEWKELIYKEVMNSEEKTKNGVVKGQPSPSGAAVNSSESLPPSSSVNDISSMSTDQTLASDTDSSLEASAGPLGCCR
Sequence of Serine/threonine-protein kinase B-raf (P15056 2-766 V600E limits assumed): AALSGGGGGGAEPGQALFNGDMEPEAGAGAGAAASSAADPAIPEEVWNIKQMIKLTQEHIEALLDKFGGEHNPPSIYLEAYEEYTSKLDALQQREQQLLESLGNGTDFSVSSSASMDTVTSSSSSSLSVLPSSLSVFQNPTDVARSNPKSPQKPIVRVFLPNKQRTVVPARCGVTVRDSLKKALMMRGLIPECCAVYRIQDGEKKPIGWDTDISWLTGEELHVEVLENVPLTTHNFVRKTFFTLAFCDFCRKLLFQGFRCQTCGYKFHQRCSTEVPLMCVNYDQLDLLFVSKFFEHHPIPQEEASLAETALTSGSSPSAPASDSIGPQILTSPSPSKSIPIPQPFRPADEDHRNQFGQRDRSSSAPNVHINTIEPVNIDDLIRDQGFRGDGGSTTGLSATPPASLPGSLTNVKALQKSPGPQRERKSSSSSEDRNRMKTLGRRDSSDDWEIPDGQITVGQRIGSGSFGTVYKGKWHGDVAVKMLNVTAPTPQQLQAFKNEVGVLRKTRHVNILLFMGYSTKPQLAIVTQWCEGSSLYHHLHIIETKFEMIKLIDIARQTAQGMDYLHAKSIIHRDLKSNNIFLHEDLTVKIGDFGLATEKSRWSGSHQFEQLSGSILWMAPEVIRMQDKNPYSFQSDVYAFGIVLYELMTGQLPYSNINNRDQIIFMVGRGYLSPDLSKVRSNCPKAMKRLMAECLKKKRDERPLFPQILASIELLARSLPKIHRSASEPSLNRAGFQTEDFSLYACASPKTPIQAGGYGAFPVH

Compound	IC50 [1]	residual activity [2]	residual activity [3]	residual activity [4]	residual activity [5]	residual activity [6]
O=C(Nc1cc(C(F)(F)F)ccc1F)Nc1ccc(Oc2ccnc3[nH]c(=O)[nH]c23)c2ccccc12	214 nM	100%	100%	100%	100%	50%
CC(C)(C)c1cccc(NC(=O)Nc2ccc(Oc3ccnc4[nH]c(=O)[nH]c34)c3ccccc23)c1	19300 nM	75%	75%	100%	100%	75%
CSc1cc(Oc2ccnc3[nH]c(=O)[nH]c23)ccc1NC(=O)Nc1cccc(C(F)(F)F)c1	1300 nM	100%	100%	100%	100%	50%

From ChEMBL document CHEMBL1136991, “Novel potent BRAF inhibitors: toward 1 nM compounds through optimization of the central phenyl ring” (J Med Chem, 2009)
